The test system of test [1] is Carnobacterium divergens. Nature of the test: Activity of Carnobacterium divergens BM4489 penicillinase Cad-1 assessed as initial rate of hydrolysis by spectrophotometer.
Test [2] relates to Carnobacterium divergens. Nature of the test: Ratio of Kcat to Km of Carnobacterium divergens BM4489 penicillinase Cad-1.
Test [3] deals with Carnobacterium divergens. Nature of the test: Ratio of Kcat to Km of Carnobacterium divergens BM4489 penicillinase Cad-1 relative to benzyl-penicillin.
Test [4] has as its system Carnobacterium divergens. Nature of the test: Activity of Carnobacterium divergens BM4489 penicillinase Cad-1 at 1 uM enzyme concentration assessed as initial rate of hydrolysis by spectrophotometer.
The subject of test [5] is Escherichia coli. Briefly: Antimicrobial activity against Escherichia coli BL21 (DE3) harboring pAT514 by E-test. It counts as functional. Summed up: (§1)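 MICs read by E-test strips on Mueller-Hinton agar.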
The test system of test [6] is Carnobacterium divergens. Nature of the test: Antimicrobial activity against Carnobacterium divergens BM4489 expressing beta-lactamase CAD1 at 3 McFarland inoculum size by E-test. It counts as functional.
The subject of test [7] is Carnobacterium divergens. Briefly: Antimicrobial activity against Carnobacterium divergens BM4490 expressing beta-lactamase CAD1 at 3 McFarland inoculum size by E-test. It counts as functional, organism-based. Conditions: 3 M.
The test system of test [8] is Carnobacterium divergens. Nature of the test: Antimicrobial activity against Carnobacterium divergens CIP101029 at 0.5 McFarland inoculum size by E-test. It counts as functional.
Test [9] has as its system Carnobacterium divergens. Nature of the test: Antimicrobial activity against Carnobacterium divergens CIP101029 at 3 McFarland inoculum size by E-test. It counts as functional.
Test [10] concerns Carnobacterium divergens. Briefly: Antimicrobial activity against Carnobacterium divergens BM4489 expressing beta-lactamase CAD1 at 0.5 McFarland inoculum size by E-test. It counts as functional.
In test [11] the test system is Carnobacterium divergens. Nature of the test: Antimicrobial activity against Carnobacterium divergens BM4490 expressing beta-lactamase CAD1 at 0.5 McFarland inoculum size by E-test. It counts as functional, organism-based.
Test [12] has as its system Escherichia coli. Briefly: Antimicrobial activity against Escherichia coli BL21 (DE3) by E-test. It counts as functional. A digest of the protocol: as §1
The nature of test [13]: Ratio of IC50 for beta-lactamase TEM-1 over IC50 for Carnobacterium divergens BM4489 penicillinase Cad-1.
The nature of test [14]: Inhibition of Carnobacterium divergens BM4489 penicillinase Cad-1. Summed up:
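CAD-1 carried a C-terminal His6 tag and was expressed in E. coli BL21-CodonPlus(DE3)-RIPL from pAT514. It was purified by Ni affinity and Superdex 75 gel filtration. Enzyme was preincubated with varied inhibitor for 30 min at 25°C in 100 mM sodium phosphate pH 7.0, then 100 µM nitrocefin was added. Initial hydrolysis rates were followed spectrophotometrically. IC50 is the inhibitor concentration halving the rate.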

Converted amounts (≈) assume the structure as drawn. The source made the active and inactive calls. No cut-off for these calls is given here.

As to `CC1(C)S[C@@H]2[C@H](NC(=O)C(C(=O)O)c3ccccc3)C(=O)N2[C@H]1C(=O)O` (some centres undefined), in the test with Carnobacterium divergens [1], the Michaelis constant (Km) (in general, the concentration of substrate that gives half-maximal velocity) is 245 µM and the kcat (usually the maximal rate divided by the concentration of active sites) is 6 s⁻¹. Moreover, the kcat/Km in the test on Carnobacterium divergens [2] is 24000 M⁻¹ s⁻¹. Also, in the test on Carnobacterium divergens [3], the kcat/Km stood at 0.4.

Consider `CO/N=C(\C(=O)N[C@@H]1C(=O)N2C(C(=O)O)=C(COC(N)=O)CS[C@H]12)c1ccco1`, for which the outcome in the test with Carnobacterium divergens [4] was inactive.

As for `CO/N=C(\C(=O)N[C@@H]1C(=O)N2C(C(=O)[O-])=C(C[N+]3(C)CCCC3)CS[C@H]12)c1csc(N)n1`, in the test with Carnobacterium divergens [4], the result was inactive.

`CO[C@@]1(NC(=O)Cc2cccs2)C(=O)N2C(C(=O)O)=C(COC(N)=O)CS[C@@H]21`: the result with Carnobacterium divergens [4] was inactive.

Consider `O=C(Cc1cccs1)N[C@@H]1C(=O)N2C(C(=O)[O-])=C(C[n+]3ccccc3)CS[C@H]12`, for which, in the test on Carnobacterium divergens [1], the Km worked out at 26 µM. The kcat with Carnobacterium divergens [1] is 0.56 s⁻¹. The kcat/Km in the test with Carnobacterium divergens [2] stood at 22000 M⁻¹ s⁻¹; in the test on Carnobacterium divergens [3], 0.3.

Consider `CC1(C)S[C@@H]2[C@H](NC(=O)[C@H](N)c3ccc(O)cc3)C(=O)N2[C@H]1C(=O)O` [AMOXICILLIN], for which the MIC (commonly the lowest concentration found to suppress growth) was more than 256 µg/mL against Escherichia coli [5]; 16 µg/mL (≈ 43.8 µM) in the test on Carnobacterium divergens [6]; 0.75 µg/mL (≈ 2.05 µM) against Carnobacterium divergens [8]; 2 µg/mL (≈ 5.47 µM) with Carnobacterium divergens [9]; 4 µg/mL (≈ 10.9 µM) in the test on Carnobacterium divergens [10]; 1.5 µg/mL (≈ 4.1 µM) in the test with Escherichia coli [12]. The MIC result with Carnobacterium divergens [7] and in the test on Carnobacterium divergens [11] was “Active” throughout.

With `CC1(C)S[C@@H]2[C@H](NC(=O)[C@H](N)c3ccccc3)C(=O)N2[C@H]1C(=O)O` [AMPICILLIN], the MIC is more than 256 µg/mL against Escherichia coli [5]; 24 µg/mL (≈ 68.7 µM) in the test with Carnobacterium divergens [6]; 1.5 µg/mL (≈ 4.29 µM) against Carnobacterium divergens [8]; 2 µg/mL (≈ 5.72 µM) with Carnobacterium divergens [9]; 3 µg/mL (≈ 8.59 µM) against Carnobacterium divergens [10]; 0.75 µg/mL (≈ 2.15 µM) with Escherichia coli [12]. Moreover, the Km in the test with Carnobacterium divergens [1] was found to be 48 µM. The kcat with Carnobacterium divergens [1] stood at 153 s⁻¹. Also, the MIC result in the test on Carnobacterium divergens [7] and in the test with Carnobacterium divergens [11] was “Active” throughout. For the same compound, the kcat/Km in the test on Carnobacterium divergens [2] turned out to be 3.19e+06 M⁻¹ s⁻¹; in the test with Carnobacterium divergens [3], 48.

Take `C[C@H]1[C@H](NC(=O)/C(=N\OC(C)(C)C(=O)O)c2csc(N)n2)C(=O)N1S(=O)(=O)O` [AZTREONAM]: the MIC with Escherichia coli [5] was less than 0.016 µg/mL; with Carnobacterium divergens [6], more than 256 µg/mL; in the test with Carnobacterium divergens [8], more than 256 µg/mL; in the test on Carnobacterium divergens [9], more than 256 µg/mL; against Carnobacterium divergens [10], more than 256 µg/mL; against Escherichia coli [12], less than 0.016 µg/mL. Moreover, the outcome in the test on Carnobacterium divergens [4] was Active. Moreover, the MIC entry in the test with Carnobacterium divergens [7] and in the test on Carnobacterium divergens [11] was “Active” throughout.

As for `CO/N=C(\C(=O)N[C@@H]1C(=O)N2C(C(=O)O)=C(COC(C)=O)CS[C@H]12)c1csc(N)n1` [CEFOTAXIME], the MIC in the test on Carnobacterium divergens [6] is more than 256 µg/mL; against Carnobacterium divergens [8] it was more than 256 µg/mL; in the test with Carnobacterium divergens [9], more than 256 µg/mL; against Carnobacterium divergens [10], more than 256 µg/mL; against Escherichia coli [12], less than 0.016 µg/mL. Also, in the test on Carnobacterium divergens [4], the result was inactive. Besides, the MIC entry in the test with Carnobacterium divergens [7] and in the test with Carnobacterium divergens [11] was “Active” in each case.

As for `CC(C)(O/N=C(\C(=O)N[C@@H]1C(=O)N2C(C(=O)[O-])=C(C[n+]3ccccc3)CS[C@H]12)c1csc(N)n1)C(=O)O` [CEFTAZIDIME], the MIC is 0.047 µg/mL (≈ 0.086 µM) against Escherichia coli [5]; more than 256 µg/mL with Carnobacterium divergens [6]; more than 256 µg/mL with Carnobacterium divergens [8]; more than 256 µg/mL in the test on Carnobacterium divergens [9]; more than 256 µg/mL in the test with Carnobacterium divergens [10]; 0.064 µg/mL (≈ 0.117 µM) against Escherichia coli [12]. In addition, the outcome in the test with Carnobacterium divergens [4] was inactive. For the same compound, the MIC result in the test with Carnobacterium divergens [7] and in the test with Carnobacterium divergens [11] was “Active” each time.

`O=C(O)[C@H]1/C(=C/CO)O[C@@H]2CC(=O)N21` [CLAVULANIC ACID]: the Ratio IC50 in test [13] was 60. Also, half-maximal inhibition in test [14] (IC50) was put at 4.7 µM.

Regarding `C[C@@H](O)[C@H]1C(=O)N2C(C(=O)O)=C(SCCNC=N)C[C@H]12` [IMIPENEM ANHYDROUS], the MIC stood at 0.19 µg/mL (≈ 0.635 µM) in the test on Escherichia coli [5]; 0.19 µg/mL (≈ 0.635 µM) with Carnobacterium divergens [6]; 0.19 µg/mL (≈ 0.635 µM) in the test with Carnobacterium divergens [8]; 0.19 µg/mL (≈ 0.635 µM) in the test on Carnobacterium divergens [9]; 0.19 µg/mL (≈ 0.635 µM) in the test on Carnobacterium divergens [10]; 0.25 µg/mL (≈ 0.835 µM) against Escherichia coli [12]. Moreover, the MIC entry with Carnobacterium divergens [7] and with Carnobacterium divergens [11] was “Active” throughout.

Take `Cc1onc(-c2ccccc2)c1C(=O)N[C@@H]1C(=O)N2[C@@H]1SC(C)(C)[C@@H]2C(=O)O` [OXACILLIN]: the MIC in the test with Carnobacterium divergens [6] is 24 µg/mL (≈ 59.8 µM); against Carnobacterium divergens [8] it was 16 µg/mL (≈ 39.9 µM); against Carnobacterium divergens [9], 24 µg/mL (≈ 59.8 µM); in the test with Carnobacterium divergens [10] it was 24 µg/mL (≈ 59.8 µM). Further, in the test with Carnobacterium divergens [1], the Km was 21 µM. The kcat in the test on Carnobacterium divergens [1] is 62 s⁻¹. In addition, the MIC entry in the test with Carnobacterium divergens [7] and with Carnobacterium divergens [11] was “Active” throughout. The kcat/Km with Carnobacterium divergens [2] was 2.95e+06 M⁻¹ s⁻¹; in the test on Carnobacterium divergens [3], 45.

With `CC1(C)S[C@@H]2[C@H](NC(=O)Cc3ccccc3)C(=O)N2[C@H]1C(=O)O` [PENICILLIN G], the MIC in the test on Escherichia coli [5] is more than 256 µg/mL; in the test with Carnobacterium divergens [6] it was 96 µg/mL (≈ 287 µM); in the test on Carnobacterium divergens [8], 3 µg/mL (≈ 8.97 µM); against Carnobacterium divergens [9], 6 µg/mL (≈ 17.9 µM); against Carnobacterium divergens [10] it was 12 µg/mL (≈ 35.9 µM); in the test with Escherichia coli [12] it was 4 µg/mL (≈ 12 µM). For the same compound, the Michaelis-Menten constant (Km) with Carnobacterium divergens [1] came to 27 µM. In addition, in the test with Carnobacterium divergens [1], the kcat turned out to be 178 s⁻¹. Also, the minimum inhibitory concentration (MIC) result in the test on Carnobacterium divergens [7] and in the test with Carnobacterium divergens [11] was “Active” each time. Besides, the kcat/Km in the test on Carnobacterium divergens [2] is 6.6e+06 M⁻¹ s⁻¹.

Turning to `CCN1CCN(C(=O)N[C@@H](C(=O)N[C@@H]2C(=O)N3[C@@H]2SC(C)(C)[C@@H]3C(=O)O)c2ccccc2)C(=O)C1=O` [PIPERACILLIN], the minimal inhibitory concentration (MIC) in the test on Escherichia coli [5] is more than 256 µg/mL; against Carnobacterium divergens [6], 128 µg/mL (≈ 247 µM); against Carnobacterium divergens [8] it was 12 µg/mL (≈ 23.2 µM); in the test on Carnobacterium divergens [9] it was 32 µg/mL (≈ 61.8 µM); against Carnobacterium divergens [10], 64 µg/mL (≈ 124 µM); against Escherichia coli [12] it was 0.38 µg/mL (≈ 0.734 µM). Further, in the test with Carnobacterium divergens [1], the Km is 70 µM. Besides, the kcat in the test with Carnobacterium divergens [1] was 64 s⁻¹. Further, the MIC result with Carnobacterium divergens [7] and with Carnobacterium divergens [11] was “Active” throughout. For the same compound, the kcat/Km in the test with Carnobacterium divergens [2] is 914000 M⁻¹ s⁻¹; in the test on Carnobacterium divergens [3], 14.

In the case of `CC1(C)[C@H](C(=O)O)N2C(=O)C[C@H]2S1(=O)=O` [SULBACTAM], in test [14], the IC50 (commonly the concentration at which inhibition is half-maximal) was found to be 43.5 µM. This counts as double-digit micromolar.

In turn, `C[C@]1(Cn2ccnn2)[C@H](C(=O)O)N2C(=O)C[C@H]2S1(=O)=O` [TAZOBACTAM] registered an IC50 in [14] of 0.27 µM.

For the compound `CC1(C)S[C@@H]2[C@H](NC(=O)[C@H](C(=O)O)c3ccsc3)C(=O)N2[C@H]1C(=O)O` [TICARCILLIN], the MIC against Escherichia coli [5] is more than 256 µg/mL; against Carnobacterium divergens [6], 128 µg/mL (≈ 333 µM); with Carnobacterium divergens [8] it was 24 µg/mL (≈ 62.4 µM); in the test on Carnobacterium divergens [9], 24 µg/mL (≈ 62.4 µM); with Carnobacterium divergens [10], 32 µg/mL (≈ 83.2 µM); with Escherichia coli [12], 0.75 µg/mL (≈ 1.95 µM). Besides, the Km with Carnobacterium divergens [1] came out at 106 µM. The kcat with Carnobacterium divergens [1] was 35 s⁻¹. The MIC result with Carnobacterium divergens [7] and in the test with Carnobacterium divergens [11] was “Active” each time. In addition, the kcat/Km in the test on Carnobacterium divergens [2] came to 330000 M⁻¹ s⁻¹; with Carnobacterium divergens [3] it was 5.
